How the values were obtained:
[1] = system: Severe acute respiratory syndrome-related coronavirus; test: (§1) Inhibition of SARS coronavirus papain-like protease (1541 to 1855 amino acids) expressed in Escherichia coli BL21 (DE3) using Z-RLRGG-AMC as substrate by fluorogenic assay
In short: (§2)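 Protease domain construct His-tagged, purified by nickel affinity, ion-exchange and gel filtration, tag removed by TEV. […] AMC release followed continuously at ex 360/em 460 nm. IC50 is the concentration giving 50% activity loss; three repeat experiments, standard deviation.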

[2] = as §1; set-up: species or system Severe acute respiratory syndrome-related coronavirus; in short: as §2
[3] = Mixed-type of inhibition of SARS coronavirus papain-like protease (1541 to 1855 amino acids) expressed in Escherichia coli BL21 (DE3) using Z-RLRGG-AMC as substrate by Dixon plot analysis; set-up: species or system Severe acute respiratory syndrome-related coronavirus

| SMILES | inhibition [1] | IC50 [2] [µM] | Ki [3] [µM] |
| --- | --- | --- | --- |
| COc1ccc([C@@H]2CC(=O)c3c(cc4c(c3O)CCC(C)(CCCC(C)(C)O)O4)O2)cc1O (some centres undefined) | Dose-dependent effect |  |  |
| COc1cc([C@@H]2CC(=O)c3c(cc(O)c(C/C=C(\C)CCC=C(C)C)c3O)O2)ccc1O | Dose-dependent effect | 13.2 | 7.1 |
| COc1cc([C@@H]2CC(=O)c3c(cc4c(c3O)CCC(C)(CCCC(C)(C)O)O4)O2)cc(O)c1OC (some centres undefined) | Dose-dependent effect | 11.6 | 5 |
| COc1ccc([C@@H]2CC(=O)c3c(cc(O)c(C/C=C(\C)CCC=C(C)C)c3O)O2)cc1O | Dose-dependent effect | 12.7 | 6.9 |
| CC(C)=CCC/C(C)=C/Cc1c(O)cc2c(c1O)C(=O)C[C@@H](c1ccc(O)cc1)O2 [BONANNIONE A] | Dose-dependent effect | 14.4 | 7.8 |
| COc1ccc([C@H]2Oc3cc(O)c(C/C=C(\C)CCC=C(C)C)c(O)c3C(=O)[C@@H]2O)cc1O | Dose-dependent effect | 9.2 | 6.3 |
| CC(C)(O)CCCC1(C)CCc2c(cc3c(c2O)C(=O)C[C@@H](c2ccc(O)c(O)c2)O3)O1 (some centres undefined) | Dose-dependent effect | 6.2 | 4.8 |
| COc1cc([C@H]2Oc3cc(O)c(C/C=C(\C)CCC=C(C)C)c(O)c3C(=O)[C@@H]2O)ccc1O | Dose-dependent effect | 9.5 | 6.6 |
| CC(C)=CCC/C(C)=C/Cc1c(O)cc2c(c1O)C(=O)C[C@@H](c1ccc(O)c(O)c1)O2 [NYMPHAEOL A] | Dose-dependent effect | 10.4 | 5.1 |
| COc1cc([C@H]2Oc3cc4c(c(O)c3C(=O)[C@@H]2O)CCC(C)(CCCC(C)(C)O)O4)ccc1O (some centres undefined) | Dose-dependent effect | 5 | 3.7 |
| COc1cc([C@@H]2CC(=O)c3c(cc4c(c3O)CCC(C)(CCCC(C)(C)O)O4)O2)cc(OC)c1O (some centres undefined) | Dose-dependent effect | 12.5 | 13 |
| COc1cc([C@@H]2CC(=O)c3c(cc(O)c(C/C=C(\C)CCC=C(C)C)c3O)O2)cc(OC)c1O | Dose-dependent effect | 13.9 | 8.4 |
